From PubChem BioAssay
Rows were chosen to be rich in hits. Some 3.7% of all compounds tested hit in one or more screens of this group.
KCNK3 inh = human KCNK3 channel inhibition, primary screen. O14649. CHO-KCNK3 thallium flux, FluxOR fluorescence; stronger effect = lower value. actives 0.84% (n = 340,000). B-score at 10 µM;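 active = B-score under library mean minus 4 SD, starting fluorescence ratio at most library mean plus 5 SD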;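 note: more negative B-score means stronger inhibition of thallium flux through KCNK3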
Kir21 block = Kir2.1 (mouse) channel inhibition; AID 1672; HEK293-Kir2.1, FluxOR thallium flux fluorescence; stronger effect = lower value; B-score at 10 µM; P35561; actives 0.85% (n = 310,000);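 active = fluorescence ratio B-score at or below minus 3 SD of library scores, with starting-brightness B-score within 2 SD, cut at about -4.2 in these data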;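 note: channel flux triggered by added potassium and thallium sulfate stimulus; B-score of peak minus minimum fluorescence over baseline after thallium stimulus; more negative B-score means stronger Kir2.1 block with less thallium influx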
KCNK9 inh-1 = blocks the human KCNK9 two-pore domain potassium channel; Q9NPC2; HEK293 KCNK9, FluxOR thallium flux fluorescence; stronger effect = lower value; B-score at 10 µM; actives 1.2% (n = 310,000);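 active = ratio B-score over 3 SD below the library mean, with starting fluorescence within 5 SD of its mean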;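 note: negative B-score means less thallium flux so channel inhibition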
KCNQ1 pot = human KCNQ1 channel potentiation or activation; B-score at 10 µM; AID 2648; P51787; CHO-K1 KCNQ1, thallium flux FluxOR fluorescence; stronger effect = higher value; actives 0.35% (n = 310,000);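 active = fluorescence ratio B-score, a plate-corrected score, at least three library SD, with initial intensity B-score within 5 SD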
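Test system: CHO-K1 cells stably expressing KCNQ1 / Medium: assay buffer / Also added: depolarizing K+/Tl+ stimulus, K2SO4 and Tl2SO4 each 12.5 mM in 5x stock / Incubation: 90 min dye loading and 20 min compound exposure, both at room temperature / Signal: thallium influx via FluxOR fluorescence, kinetic imaging / Evaluation: B score of baseline-normalized fluorescence ratio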
hERG rescue = hERG (human) protection from proarrhythmic block. Q12809. CHO-hERG, FluxOR thallium flux, dofetilide IC70 present. activation (rescue from dofetilide block), less the hit threshold, % at 10 µM. actives 0.51% (n = 310,000);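 active = activation above the mean of controls blocked by dofetilide plus 5 SD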;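 note: thallium influx through hERG after potassium depolarization seen as dye fluorescence rise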
Target sequence (Q12809 whole entry, looked up): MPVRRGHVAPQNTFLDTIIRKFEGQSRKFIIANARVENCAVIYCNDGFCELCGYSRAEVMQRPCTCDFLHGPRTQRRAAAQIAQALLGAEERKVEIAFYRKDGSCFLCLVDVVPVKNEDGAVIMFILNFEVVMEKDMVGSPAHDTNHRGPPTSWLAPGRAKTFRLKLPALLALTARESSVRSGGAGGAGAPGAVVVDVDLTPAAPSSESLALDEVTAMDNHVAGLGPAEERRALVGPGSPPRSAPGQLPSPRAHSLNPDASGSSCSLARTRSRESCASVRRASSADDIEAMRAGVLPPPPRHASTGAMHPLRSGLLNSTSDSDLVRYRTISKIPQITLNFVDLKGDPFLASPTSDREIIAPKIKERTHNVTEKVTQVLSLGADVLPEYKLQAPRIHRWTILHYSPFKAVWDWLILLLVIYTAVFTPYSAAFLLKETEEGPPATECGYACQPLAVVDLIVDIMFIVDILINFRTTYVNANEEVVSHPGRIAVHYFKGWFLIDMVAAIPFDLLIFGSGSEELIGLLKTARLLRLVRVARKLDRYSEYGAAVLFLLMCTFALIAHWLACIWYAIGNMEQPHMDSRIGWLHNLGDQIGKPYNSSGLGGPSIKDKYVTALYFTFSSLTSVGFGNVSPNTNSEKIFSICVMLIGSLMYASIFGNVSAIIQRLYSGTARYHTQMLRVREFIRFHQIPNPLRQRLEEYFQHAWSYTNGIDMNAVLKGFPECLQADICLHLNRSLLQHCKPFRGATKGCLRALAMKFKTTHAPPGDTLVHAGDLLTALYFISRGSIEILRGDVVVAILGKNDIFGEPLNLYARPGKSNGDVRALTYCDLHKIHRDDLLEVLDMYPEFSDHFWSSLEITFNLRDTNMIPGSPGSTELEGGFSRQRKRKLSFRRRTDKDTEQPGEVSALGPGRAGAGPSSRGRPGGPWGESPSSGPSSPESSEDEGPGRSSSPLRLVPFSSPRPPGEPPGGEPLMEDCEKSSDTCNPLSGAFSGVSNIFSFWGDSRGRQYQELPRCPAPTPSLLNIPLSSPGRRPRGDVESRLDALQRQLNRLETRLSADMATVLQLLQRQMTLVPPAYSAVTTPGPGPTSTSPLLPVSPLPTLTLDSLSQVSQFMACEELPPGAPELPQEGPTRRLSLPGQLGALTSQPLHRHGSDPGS
KCNQ1 block = blocks the human KCNQ1 potassium channel; CHO-K1 KCNQ1, FluxOR thallium flux fluorescence; stronger effect = higher value; B-score at 10 µM; AID 2642; actives 1.3% (n = 310,000); P51787;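 active = compounds whose thallium flux B-score, printed positive for inhibition, exceeds three library SD while starting fluorescence stays within three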;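 note: channel opened by potassium depolarization with thallium stimulus after 20 min compound exposure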
hERG ctr = hERG (human) inhibition as Kir2.1 counter-screen. shares compounds with Kir21 block. hERG-expressing cells, thallium flux. inhibition, % at 10 µM. actives 20% (n = 320). AID 2236;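 note: host cells are CHO cells stably expressing hERG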
KCNK9 inh-2 = selectivity of Kir2.1 inhibitors: effect on human KCNK9 | KCNK9-expressing cells, ion flux inhibition | inhibition, % at 10 µM | actives 5% (n = 320) | shares compounds with Kir21 block
Kir2-1 patch inh = inhibitors of mouse Kir2.1 potassium channel; shares compounds with Kir21 block; Kir2.1 cells, automated patch-clamp current inhibition; inhibition, % at 25 µM; actives 71% (n = 320); AID 463252
KCNQ1 block val = human KCNQ1 channel inhibition, validation assay | shares compounds with KCNQ1 block | KCNQ1 cell line, FluxOR thallium flux fluorescence | inhibition, % at 10 µM | actives 93% (n = 1,600) | AID 588353;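 active = primary screen active, with duplicate mean exceeding buffer control mean plus 3 SD of buffer wells, cut at about 28% in these data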
CHO KCNQ1 ctr = activity in parental CHO cells lacking KCNQ1; parental CHO-K1, FluxOR thallium flux fluorescence ratio; stronger effect = lower value; zero means no signal rise above baseline; actives 21% (n = 1,600); shares compounds with KCNQ1 block; AID 588366; fluorescence ratio (Tl flux) at 10 µM;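 active = mean of duplicate thallium-flux fluorescence ratios in parental host cells more than 5 SD below the buffer control mean, cut at about 0.38 in these data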;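 note: ratio is peak minus minimum fluorescence divided by baseline fluorescence; actives read low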
KCNQ1 APC inh = blocks human KCNQ1 current in automated patch clamp. shares compounds with KCNQ1 block. KCNQ1-CHO cells. calls only at 10 µM. actives 20% (n = 490). AID 624120;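 active = KCNQ1 current drop exceeding 3 SD of negative control wells, seen in both duplicate runs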;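 note: steady state current during a 2 s step from -80 to +40 mV; negative values mean current inhibition and positive values mean potentiation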
KCNQ2 inh = selectivity of KCNQ1 inhibitors: inhibition of rat KCNQ2 channel; shares compounds with KCNQ1 block; KCNQ2 cells, FluxOR thallium flux fluorescence; AID 651746; inhibition, % at 10 µM; actives 71% (n = 1,600);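 active = mean percent inhibition of the KCNQ2 thallium signal more than 5 SD above the buffer-only control wells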;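 note: KCNQ2 expressed in CHO cells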
KCNQ1-KCNE1 inh = human KCNQ1/KCNE1 inhibition in KCNQ1 specificity screen; shares compounds with KCNQ1 block; KCNQ1/KCNE1 cells, FluxOR thallium flux fluorescence; inhibition, % at 10 µM; actives 77% (n = 1,600); AID 652147;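 active = mean percent inhibition of duplicate wells above the buffer-only control mean plus 3 SD of those controls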
KCNK3 confirm = confirmation of human KCNK3 two-pore domain potassium channel inhibitors; CHO-KCNK3 thallium flux, FluxOR fluorescence; 0% buffer, 100% carvedilol maximal block; shares compounds with KCNK3 inh; ratio percent of control, % at 10 µM; actives 99% (n = 2,400);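 active = ratio percent of control, averaged over triplicates, above buffer control mean plus 5 SD, cut at about 64% in these data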;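 note: ratio is the fluorescence rise from min to max over baseline after thallium stimulus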
KCNK3 noninduced = KCNK3 inhibitor counter-screen hit in non-induced cells | shares compounds with KCNK3 inh | non-induced KCNK3 parental cells, FluxOR thallium flux; stronger effect = lower value | thallium flux ratio (lower = more inhibition) at 10 µM | actives 40% (n = 2,400) | AID 651747;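 active = thallium flux ratio, averaged over three wells, more than 5 SD below the buffer control mean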;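 note: host cells are CHO cells without KCNK3 induction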
Large screens that a line does not name were inactive (follow-up assays come after a bar, where shown). Unless noted, the rule behind the calls is not given here.

Cc1ccc2c(c1)C1CN(C)CCC1N2C(=O)Nc1cccc(Cl)c1 (stereo not drawn)	KCNQ1 block 7 | KCNQ1 block val inactive | CHO KCNQ1 ctr inactive | KCNQ2 inh inactive | KCNQ1-KCNE1 inh inactive
CC[C@@H](O)C[C@H]1CCC[C@@]2(C[C@@H]3OC(=O)/C=C/[C@@](C)(O)[C@@H](O)[C@H](C)[C@@H](O)[C@H](OC4CCC(N(C)C)C(C)O4)[C@@H](O)[C@](C)(O)CCCCC/C=C/[C@@H]4CC(C)(C)O[C@@]4(O)C[C@H](O2)[C@H]3C)O1 (stereo partly drawn)	none (no result: Kir21 block, KCNK9 inh-1, KCNQ1 pot, hERG rescue, KCNQ1 block)
O=C1Nc2ccc(Br)cc2C(c2ccccc2Cl)=NC1O (stereo not drawn)	none
CC(C)c1ccc(NC(=O)CCNC(=O)N2C[C@H]3C[C@@H](C2)c2cccc(=O)n2C3)cc1	none
Cc1sc2ncnc(N3CCC(C(=O)Nc4ccc(C#N)c(Cl)c4)CC3)c2c1C	KCNK3 inh -10, KCNQ1 block 7 | KCNQ1 block val 132 | CHO KCNQ1 ctr inactive | KCNQ1 APC inh inactive | KCNQ2 inh 112% | KCNQ1-KCNE1 inh 156% | KCNK3 confirm 131 | KCNK3 noninduced 0.15
Cc1ccc2c(c1)C1CN(C)CCC1N2C(=S)Nc1cccnc1 (stereo not drawn)	none
CCCCn1c(=O)c(C(=O)NCc2ccccc2OC)c(O)c2ccccc21	KCNQ1 block 7 | KCNQ1 block val 56 | CHO KCNQ1 ctr inactive | KCNQ2 inh 76% | KCNQ1-KCNE1 inh 48%
COc1cc(CN=C(C)c2c(O)n(C3CCCCC3)c(=O)[nH]c2=O)cc(OC)c1	KCNQ1 block 6 | KCNQ1 block val inactive | CHO KCNQ1 ctr inactive | KCNQ2 inh 80% | KCNQ1-KCNE1 inh inactive
COc1ccc(CN2CCCC(C(=O)c3sccc3C)C2)cc1O (stereo not drawn)	Kir21 block -6.2 | hERG ctr inactive | KCNK9 inh-2 inactive | Kir2-1 patch inh inactive
CC(C)(C)c1nc(N2CCN(C(=O)c3ccco3)CC2)c2nnn(Cc3ccccc3Cl)c2n1	KCNQ1 block 7 | KCNQ1 block val 116 | CHO KCNQ1 ctr 0.36 | KCNQ2 inh 101% | KCNQ1-KCNE1 inh 136%
C[C@]12CCC3C(CC[C@@H]4C[C@H](O)CC[C@]34C)C1CCC2=O (stereo partly drawn)	none (no result: Kir21 block, KCNK9 inh-1, KCNQ1 pot, hERG rescue, KCNQ1 block)
COc1ccc(OCC#CCN2CCCCCC2)cc1	none
O=C(NN=Cc1ccc(N(CCCl)CCCl)cc1)C(=O)c1c[nH]c2ccccc12	none (no result: Kir21 block, KCNK9 inh-1, KCNQ1 pot, hERG rescue, KCNQ1 block)
Cc1cccc2c1=NC(=O)/C(=C/c1c(O)[nH]c(=O)[nH]c1=O)C=2	none
O=P1(c2ccccc2)Nc2ccccc2N1c1ccccc1 (stereo not drawn)	none (no result: Kir21 block, KCNK9 inh-1, KCNQ1 pot, hERG rescue, KCNQ1 block)
N#CC1c2ccccc2-n2nncc2CN1S(=O)(=O)c1cc(Cl)cc(Cl)c1 (stereo not drawn)	none (no result: Kir21 block, KCNK9 inh-1, KCNQ1 pot, hERG rescue, KCNQ1 block)
COc1ccc2ccccc2c1CNCCc1ccccc1	Kir21 block -8.9 | hERG ctr inactive | KCNK9 inh-2 inactive | Kir2-1 patch inh 29%
O=C(c1ccccc1F)c1cn(Cc2ccccc2)c2ccccc12	KCNK3 inh -9.4, KCNK9 inh-1 -7.5, KCNQ1 block 6 | KCNQ1 block val 85 | CHO KCNQ1 ctr inactive | KCNQ2 inh 85% | KCNQ1-KCNE1 inh 130% | KCNK3 confirm 113 | KCNK3 noninduced 0.16
CCC(=NCCOc1ccc(Cl)cc1)c1c(O)n(C)c(=O)n(C)c1=O	KCNQ1 block 7 | KCNQ1 block val 122 | CHO KCNQ1 ctr 0.34 | KCNQ2 inh 114% | KCNQ1-KCNE1 inh 144%
CN1CCN(Cc2cc3c(cc2[N+](=O)[O-])OCO3)CC1	none
Cc1ccc(NC(=O)c2cc(-c3ccccc3)n(CCCN3CCOCC3)c2C)cc1	KCNQ1 block 6 | KCNQ1 block val 81 | CHO KCNQ1 ctr inactive | KCNQ2 inh 62% | KCNQ1-KCNE1 inh 125%
COc1cccc(CNCCc2ccccc2)c1OC	none
COc1ccc(NC(=O)N2C[C@@H]3C[C@@H](C2)c2cccc(=O)n2C3)c(OC)c1	none
COc1ccc(CNCCc2c[nH]c3ccccc23)c(OC)c1C	Kir21 block -8.4 | hERG ctr inactive | KCNK9 inh-2 inactive | Kir2-1 patch inh 4.1%
CC12CCC(=O)C=C1CC(N1CC1)C1C2CCC2(C)C(O)CCC12 (stereo not drawn)	none (no result: Kir21 block, KCNK9 inh-1, KCNQ1 pot, hERG rescue, KCNQ1 block)
COc1ccc(CN2C(=O)NC(=O)/C(=C/c3ccc([N+](=O)[O-])s3)C2=O)cc1	none
COc1cc(C)c(CNCCc2c[nH]c3ccccc23)cc1C	Kir21 block -6.9 | hERG ctr inactive | KCNK9 inh-2 inactive | Kir2-1 patch inh 9.0%
Oc1cc(Cl)ccc1Oc1ccc(Cl)cc1Cl	KCNK9 inh-1 -7.3, KCNQ1 block 9 | KCNQ1 block val 52 | CHO KCNQ1 ctr inactive | KCNQ2 inh inactive | KCNQ1-KCNE1 inh 86%
